In ChEMBL document CHEMBL1287697, “Receptor agonists of macrophage migration inhibitory factor” (Bioorg Med Chem Lett, 2010):
Each block holds one compound with its values, some of them ahead of it. Active and inactive are the calls of the source. No cut-off for these calls is given here.

Legend:
[1] = target: T1, MIF/CD74 (Macrophage migration inhibitory factor and HLA-DR antigens-associated invariant chain) (Homo sapiens) (UniProt P14174+P04233); test: (§1) Inhibition of human biotinylated MIF/CD74 interaction; format: protein assay
[2] = target: T2, MIF/CD74 (Macrophage migration inhibitory factor and HLA-DR antigens-associated invariant chain) (Homo sapiens, UniProt P14174+P04233); test: as §1; format: protein assay
T2 sequence (P14174 whole entry): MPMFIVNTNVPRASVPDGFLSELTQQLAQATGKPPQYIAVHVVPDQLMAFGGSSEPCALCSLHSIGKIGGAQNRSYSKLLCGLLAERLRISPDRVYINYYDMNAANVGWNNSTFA
T2 sequence (P04233 whole entry): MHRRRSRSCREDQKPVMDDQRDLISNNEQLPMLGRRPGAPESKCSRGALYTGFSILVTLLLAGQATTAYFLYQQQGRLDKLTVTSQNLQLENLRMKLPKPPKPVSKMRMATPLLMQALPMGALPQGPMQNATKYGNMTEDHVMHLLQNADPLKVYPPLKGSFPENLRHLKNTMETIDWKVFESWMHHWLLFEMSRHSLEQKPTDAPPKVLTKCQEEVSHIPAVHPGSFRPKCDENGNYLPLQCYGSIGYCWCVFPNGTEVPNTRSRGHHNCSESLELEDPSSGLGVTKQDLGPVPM

[3] = target: T3, Macrophage migration inhibitory factor (Homo sapiens) (UniProt P14174); test: (§2) Inhibition of human MIF tautomerase activity using 4-hydroxyphenylpyruvate as substrate
T3 sequence (whole entry): T2 sequence (P14174 whole entry)
Outline: (§3)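 Recombinant human MIF tautomerase activity with 4-hydroxyphenylpyruvate as substrate. Compounds were tested between 1 nM and 1 mM. Where inhibition plateaued below 50%, the maximum percent inhibition was reported.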

[4] = target: T4, Macrophage migration inhibitory factor (Homo sapiens, UniProt P14174); test: as §2; outline: as §3
T4 sequence (P14174 whole entry): T2 sequence (P14174 whole entry)

[5] = target: T5, MIF/CD74 (Macrophage migration inhibitory factor and HLA-DR antigens-associated invariant chain) (Homo sapiens, UniProt P04233+P14174); test: as §1; format: protein assay
T5 sequence (P14174 whole entry): T2 sequence (P14174 whole entry)
T5 sequence (P04233 whole entry): T2 sequence (P04233 whole entry)

[6] = target: T3, Macrophage migration inhibitory factor (Homo sapiens); test: Inhibition of MIF-dependent ERK1/2 phosphorylation in human fibroblast after 30 mins by Western blotting
Outline: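 MIF-dependent ERK1/2 phosphorylation was measured in human fibroblasts. Phospho-ERK1/2 and total ERK1/2 were detected by western blot. The phospho/total ratio was determined by densitometry across three separate experiments.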

[7] = target: T3, Macrophage migration inhibitory factor (Homo sapiens); test: Agonist activity at human MIF tautomerase using 4-hydroxyphenylpyruvate as substrate at 100 uM; format: functional
[8] = target: T3, Macrophage migration inhibitory factor (Homo sapiens); test: Induction of MIF-dependent ERK1/2 phosphorylation in human fibroblast after 30 mins by Western blotting
[9] = target: T1, MIF/CD74 (Macrophage migration inhibitory factor and HLA-DR antigens-associated invariant chain) (Homo sapiens); test: Binding affinity to human biotinylated MIF/CD74 at 150 nM; format: protein assay
[10] = target: T1, MIF/CD74 (Macrophage migration inhibitory factor and HLA-DR antigens-associated invariant chain) (Homo sapiens); test: Activation of human biotinylated MIF/CD74; format: protein assay
[11] = target: T1, MIF/CD74 (Macrophage migration inhibitory factor and HLA-DR antigens-associated invariant chain) (Homo sapiens); test: Binding affinity to human biotinylated MIF/CD74 at 100 nM; format: protein assay
[12] = target: T1, MIF/CD74 (Macrophage migration inhibitory factor and HLA-DR antigens-associated invariant chain) (Homo sapiens); test: Binding affinity to human biotinylated MIF/CD74 at 500 nM; format: protein assay

Structure (SMILES): COc1ccc(Cn2cc(-c3ccc(O)cc3)nn2)cc1
IC50 [2]: Not Active

Structure (SMILES): Oc1ccc(-n2cc(-c3cccc4ccccc34)nn2)cc1
IC50 [2]: Not Active

Structure (SMILES): Cc1cccc(Cc2cn(-c3ccc(O)cc3)nn2)c1
Imax [1]: 30%

Structure (SMILES): Oc1ccc(-n2cc(Cc3cccc(O)c3)nn2)cc1
IC50 [2]: Not Active
IC50 [4]: Not Active

Structure (SMILES): COc1cccc(Cc2cn(-c3ccc(O)cc3)nn2)c1OC
IC50 [2]: Not Active

Structure (SMILES): COC(=O)c1cccc(Cn2cc(-c3ccc(O)cc3)nn2)c1
IC50 [5]: 1.2 µM
IC50 ([4]; read-out: IC50): 2.5 µM

Structure (SMILES): Oc1ccc(-n2cc(Cc3ccccc3)nn2)cc1
IC50 [5]: 3.5 µM

Structure (SMILES): Oc1ccc(-c2cn(Cc3ccccc3)nn2)cc1
IC50 [2]: Not Active

Structure (SMILES): Oc1ccc(-n2cc(-c3cncc4ccccc34)nn2)cc1
Activity [7]: Active
Activity [8]: Active
Activity [9]: 100%
Activity [10]: 39%

Structure (SMILES): COc1ccc(Cc2cn(-c3ccc(O)cc3)nn2)cc1
Imax [1]: 36%

Structure (SMILES): Oc1ccc(-c2cn(-c3cncc4ccccc34)nn2)cc1
Imax [1]: 12%

Structure (SMILES): Oc1ccc(-c2cn(Cc3ccccn3)nn2)cc1
Imax [1]: 30%

Structure (SMILES): Cc1cccc(Cn2cc(-c3ccc(O)cc3)nn2)c1
IC50 [2]: Not Active

Structure (SMILES): Oc1ccc(-c2cn(Cc3cccnc3)nn2)cc1
Imax [1]: 20%

Structure (SMILES): COc1ccccc1Cn1cc(-c2ccc(O)cc2)nn1
Activity [7]: Active
Activity [8]: Active
Activity [10]: 31%
Activity [12]: 40%

Structure (SMILES): COc1cccc(Cn2cc(-c3ccc(O)cc3)nn2)c1
IC50 [5]: 50 µM

Structure (SMILES): O=C(O)c1cccc(Cn2cc(-c3ccc(O)cc3)nn2)c1
IC50 [2]: Not Active

Structure (SMILES): Cc1ccccc1Cn1cc(-c2ccc(O)cc2)nn1
IC50 [2]: Not Active

Further lines, results first:

Imax [1]: 16%
Structure (SMILES): Oc1ccc(-c2cn(-c3cccnc3)nn2)cc1

Imax [1]: 14%
Imax [3]: 35%
Structure (SMILES): COc1ccccc1Cc1cn(-c2ccc(O)cc2)nn1

Imax [1]: 8%
Imax [3]: 40%
Structure (SMILES): COc1cccc(Cc2cn(-c3ccc(O)cc3)nn2)c1

Imax [1]: 23%
Structure (SMILES): Oc1ccc(-c2cn(-c3cccc4ccccc34)nn2)cc1

IC50 [5]: 0.9 µM
inhibition [6]: Active
IC50 ([4]; read-out: IC50): 0.75 µM
Structure (SMILES): COc1cccc(Cn2cc(-c3ccc(O)cc3)nn2)c1OC

Activity [7]: Active
Activity [8]: Active
Activity [11]: 100%
Activity [10]: 23%
Structure (SMILES): Oc1ccc(-n2cc(-c3cccnc3)nn2)cc1

Imax [1]: 9%
IC50 ([4]; read-out: IC50): 1000 µM
Structure (SMILES): Oc1ccc(-n2cc(Cc3ccccc3O)nn2)cc1

Imax [1]: 23%
IC50 ([4]; read-out: IC50): 690 µM
Structure (SMILES): Oc1ccc(Cc2cn(-c3ccc(O)cc3)nn2)cc1

Imax [1]: 22%
Structure (SMILES): COc1ccc(Cc2cn(-c3ccc(O)cc3)nn2)cc1OC
